Results from different studies.
Protocols differ between the studies behind these lines. pIC50: −log10 of the molar value.
Read-out: cell growth or viability

CCOC(=O)c1c(C)nc2ccc(-c3ccc(F)cc3F)cc2c1O — pIC50 (MCF-10A; MTT; 48 h): ≤ 4.00
CN1CCC(NC2CCc3[nH]c4c(C(N)=O)ccc(-c5ccccc5Cl)c4c3C2)CC1 (stereo not drawn) — pIC50 (NCI-H446; 96 h): 8.10
COc1ccc2c(c1)C(=O)C(=O)N2CCn1ncc2c(=O)[nH]cnc21 — IC50 (BALB/3T3 clone A31; SRB; 72 h): 21.7 µg/mL
Cc1ccc(S(=O)(=O)n2cc(/C=N/NC(=O)c3ccc([N+](=O)[O-])cc3)c3ccccc32)cc1 — pIC50 (MCF-10A; MTT; 48 h): < 4.30
O=C1C(=O)N(CCn2ncc3c(=O)[nH]cnc32)c2ccccc21 — IC50 (BALB/3T3 clone A31; SRB; 72 h): 23.1 µg/mL
COc1cc(C2C3=C(COC3=O)N(CCO)c3cc4c(cc32)CCC4)cc(OC)c1OC (stereo not drawn) — pIC50 (4T1; ATP luminescence; 48 h): 6.07
CC(C)[C@@H]1NC(=O)[C@H](Cc2c[nH]cn2)NC1=O — pIC50 (NCI-H446; SRB): < 4.82
CNC(=O)c1cc(Oc2ccc(NC(=O)Nc3ccc(Cl)c(C(F)(F)F)c3)cc2)ccn1 — IC50 (BALB/3T3 clone A31; SRB; 72 h): 0.42 µg/mL
CC(=O)O[C@@]12CO[C@@H]1C[C@H](O)[C@@]1(C)C(=O)[C@H](O)C3=C(C)[C@@H](OC(=O)[C@H](O)[C@@H](NC(=O)OC(C)(C)C)c4ccccc4)C[C@@](O)([C@@H](OC(=O)c4ccccc4)[C@H]21)C3(C)C — pIC50 (MCF-10A; MTT; 48 h): < 4.00
Nc1ncnc2c1ncn2CCN1C(=O)C(=O)c2cc(F)ccc21 — IC50 (BALB/3T3 clone A31; SRB; 72 h): 47.2 µg/mL
Clc1ccc(-c2cc(CNc3cccc4cccnc34)on2)c(Cl)c1 — pIC50 (K562; MTS; 72 h): 4.48
NC(=O)c1cnc(NCCc2ccc(O)c(Cl)c2)nc1NCc1ccccc1 — pIC50 (JHH7; CCK-8; 48 h): 5.89
COc1ccc(NS(=O)(=O)c2ccc3cc(C(C)=O)ccc3c2)cc1 — pIC50 (MDCK; neutral red; 48 h): 4.74
CC(C)(C)[C@H](NC(=O)/C=C/c1ccc(OP(=O)(O)O)cc1)C(=O)N1CCC[C@H]1C(=O)N(c1ccccc1)c1ccc(I)cc1 — pIC50 (JHH7; CCK-8): 5.51
Cc1ccc(S(=O)(=O)n2cc(/C=N/NC(=O)c3ccc(C(F)(F)F)cc3)c3ccccc32)cc1 — pIC50 (MCF-10A; MTT; 48 h): < 4.30
N#Cc1ccc(-c2cc(CNc3cccc4cccnc34)on2)cc1 — pIC50 (K562; MTS; 72 h): 4.95
Cc1ccc(S(=O)(=O)n2cc(/C=N/NC(=O)Cc3cc(F)cc(F)c3)c3ccccc32)cc1 — pIC50 (MCF-10A; MTT; 48 h): < 4.30
CC(=O)c1ccc2cc(S(=O)(=O)Nc3ccc(Br)cc3)ccc2c1 — pIC50 (MDCK; neutral red; 48 h): 4.02
Cc1ccc(S(=O)(=O)n2cc(/C=N/NC(=O)c3cc4ccccc4cc3O)c3ccccc32)cc1 — pIC50 (MCF-10A; MTT; 48 h): < 4.30
NC(=S)N/N=C1\C(=O)N(CCn2ncc3c(=O)[nH]cnc32)c2ccc(Cl)cc21 — IC50 (BALB/3T3 clone A31; SRB; 72 h): 14.3 µg/mL
C=CC(C)(C)c1[nH]cnc1/C=C1/NC(=O)[C@H](C(C)C)NC1=O — pIC50 (NCI-H446; SRB): 5.70
CC(=O)c1ccc2cc(S(=O)(=O)Nc3ccccn3)ccc2c1 — pIC50 (MDCK; neutral red; 48 h): 4.05
Nc1ccn([C@@H]2O[C@H](CO)[C@@H](O)C2(F)F)c(=O)n1 — IC50 (4T1; MTT; 48 h): 3.37 µg/mL
N#Cc1ccc(-c2cc(COc3cc(C(F)(F)F)nc4ccccc34)on2)cc1 — pIC50 (K562; MTS; 72 h): 4.08
Cc1ncsc1-c1ccc(CNC(=O)[C@@H]2C[C@@H](O)CN2C(=O)[C@@H](NC(=O)C2(F)CC2)C(C)(C)C)c(OCCOc2ccc(CN3CCN(c4cc(-c5ccccc5O)nnc4N)CC3)cc2)c1 — pIC50 (VCaP; ATP luminescence; 7 days): 7.61
CC(C)=CCc1ncc(/C=C2\NC(=O)[C@H](C(C)C)NC2=O)[nH]1 — pIC50 (NCI-H446; SRB): < 4.82
Cc1ccc(S(=O)(=O)n2cc(/C=N/NC(=O)Cc3ccc(F)cc3F)c3ccccc32)cc1 — pIC50 (MCF-10A; MTT; 48 h): < 4.30
Cc1ncsc1-c1ccc([C@H](C)NC(=O)[C@@H]2C[C@@H](O)CN2C(=O)[C@@H](NC(=O)CN2CCN(c3cc(-c4ccccc4O)nnc3N)CC2)C(C)(C)C)cc1 — pIC50 (VCaP; ATP luminescence; 7 days): 8.04
Cc1ccc(S(=O)(=O)n2cc(/C=N/NC(=O)c3ccccc3C)c3ccccc32)cc1 — pIC50 (MCF-10A; MTT; 48 h): < 4.30
COc1cccc2c1C(=O)c1c(O)c3c(c(O)c1C2=O)C[C@@](O)(C(=O)CO)C[C@@H]3O[C@H]1C[C@H](N)[C@H](O)[C@H](C)O1 — pIC50 (MDCK; neutral red; 48 h): 4.15
